From ChEMBL document CHEMBL3352477 (ACS Med Chem Lett, 2015) come the findings set out here.

As a reminder, the IC50 is the point on the concentration scale where inhibition reaches its midpoint.

Structures are written as SMILES.

Test [1] has as its target Serine/threonine-protein kinase/endoribonuclease IRE1 (Homo sapiens, UniProt O75460). Put plainly: Inhibition of human IRE1alpha using 5'[6FAM]-GAGUCCGCAGCACUC-[BHQ1]3' substrate by biochemical fluorescence quenching assay. In short, it runs like this:
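RNase activity of autophosphorylated IRE1α, read as cleavage of an XBP1 stem-loop RNA substrate. This format picks up inhibitors acting at either the kinase or the RNase domain.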

A further test has as its system HT-1080. Put plainly: Inhibition of human XBP1 splicing in human HT1080-CMV-XBP1-Luciferase cells assessed as luciferase signal by Promega Bright-Glo luciferase assay. The format is functional. In short, it runs like this:
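HT1080 cells carried an XBP1–luciferase fusion that is in frame and expressed only from the spliced XBP1 transcript. Thapsigargin induced the UPR and activated IRE1α to drive splicing. The luciferase signal was quantified as the measure of cellular XBP1 splicing.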

Test [2] in a line: Inhibition of aurora (unknown origin) assessed as phosphorylation of histone H3. Set-up: species or system Homo sapiens.
Test [3] has as its target Mitogen-activated protein kinase 10 (Homo sapiens, UniProt P53779). Put plainly: Inhibition of human wild type JNK3 using biotinylated ATF2 substrate assessed as phosphorylation at thr53 on ATF2 by fluorescent plate reader.

Sequence of Serine/threonine-protein kinase/endoribonuclease IRE1 (O75460 whole entry, the tested form may be a part): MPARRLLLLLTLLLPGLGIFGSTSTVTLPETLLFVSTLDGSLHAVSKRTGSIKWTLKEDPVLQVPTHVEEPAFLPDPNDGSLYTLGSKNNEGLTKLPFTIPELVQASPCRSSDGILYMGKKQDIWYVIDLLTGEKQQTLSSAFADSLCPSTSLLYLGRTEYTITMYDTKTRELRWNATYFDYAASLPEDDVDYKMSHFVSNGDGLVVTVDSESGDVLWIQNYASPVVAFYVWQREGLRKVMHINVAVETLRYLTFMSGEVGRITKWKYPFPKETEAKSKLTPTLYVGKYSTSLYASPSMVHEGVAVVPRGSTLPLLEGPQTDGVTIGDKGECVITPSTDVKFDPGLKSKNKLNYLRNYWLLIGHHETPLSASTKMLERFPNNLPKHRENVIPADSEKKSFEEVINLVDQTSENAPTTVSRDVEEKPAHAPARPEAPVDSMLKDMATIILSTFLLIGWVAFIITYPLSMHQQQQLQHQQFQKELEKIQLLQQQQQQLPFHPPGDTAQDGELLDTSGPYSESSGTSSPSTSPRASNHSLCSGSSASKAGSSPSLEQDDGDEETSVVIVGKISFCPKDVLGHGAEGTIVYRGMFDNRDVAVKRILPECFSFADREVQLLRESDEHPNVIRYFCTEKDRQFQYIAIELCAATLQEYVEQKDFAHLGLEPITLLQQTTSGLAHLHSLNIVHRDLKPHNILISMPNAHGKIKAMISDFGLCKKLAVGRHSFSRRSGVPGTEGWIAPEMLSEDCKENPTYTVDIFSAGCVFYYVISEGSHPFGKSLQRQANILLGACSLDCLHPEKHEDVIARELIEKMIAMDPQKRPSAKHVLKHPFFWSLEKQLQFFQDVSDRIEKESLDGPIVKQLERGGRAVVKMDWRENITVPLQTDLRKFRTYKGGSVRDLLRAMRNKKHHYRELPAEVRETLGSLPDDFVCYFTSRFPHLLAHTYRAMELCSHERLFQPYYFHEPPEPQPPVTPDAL
Sequence of Mitogen-activated protein kinase 10 (P53779 whole entry): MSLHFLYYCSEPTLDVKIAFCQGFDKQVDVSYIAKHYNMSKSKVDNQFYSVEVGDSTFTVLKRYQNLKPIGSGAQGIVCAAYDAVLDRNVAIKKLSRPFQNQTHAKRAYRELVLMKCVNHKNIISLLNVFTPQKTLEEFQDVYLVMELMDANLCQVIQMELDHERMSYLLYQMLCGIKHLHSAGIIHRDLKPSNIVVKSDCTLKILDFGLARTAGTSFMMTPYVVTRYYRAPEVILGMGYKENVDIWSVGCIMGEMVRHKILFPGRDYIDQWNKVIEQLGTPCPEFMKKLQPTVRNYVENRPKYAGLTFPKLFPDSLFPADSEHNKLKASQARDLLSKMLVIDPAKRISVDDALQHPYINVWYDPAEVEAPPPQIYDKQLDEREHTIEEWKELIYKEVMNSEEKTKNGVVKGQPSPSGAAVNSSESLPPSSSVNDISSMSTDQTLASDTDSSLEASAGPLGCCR

For the compound `CN(C)CCNc1nccc(-c2cccnc2Oc2ccc(Nc3nc4ccccc4[nH]3)c3ccccc23)n1`, the IC50 was 71 nM in test [1], 270 nM with HT-1080, 16000 nM in test [2] and 350 nM in test [3].
Turning to `Cc1cc(Nc2nc3ccccc3[nH]2)c2ccccc2c1Oc1ncccc1-c1ccnc(NCCN(C)C)n1`, the IC50 in test [1] was 14 nM; with HT-1080 it was 200 nM; in test [2], above 50000 nM; in test [3] it was 710 nM.
Consider `CC(C)CCNc1nccc(-c2cccnc2Oc2ccc(Nc3nc4ccccc4[nH]3)c3ccccc23)n1`, for which the figures for the IC50 (in test [1]; in the test with HT-1080; in test [3]) were above 99000 nM, 15000 nM and 32 nM, respectively.
Turning to `OCCNc1nccc(-c2cccnc2Oc2ccc(Nc3nc4ccccc4[nH]3)c3ccccc23)n1`, the IC50 was found to be 170 nM in test [1], 870 nM in the test with HT-1080 and 12 nM in test [3].
Regarding `CN1CCCC(Nc2nccc(-c3cccnc3Oc3ccc(Nc4nc5ccccc5[nH]4)c4ccccc34)n2)C1` (centres undefined), the IC50 in test [1] turned out to be 29 nM; in the test with HT-1080, 310 nM; in test [3], 5.5 nM.
In the case of `c1cnc(Oc2ccc(Nc3nc4ccccc4[nH]3)c3ccccc23)c(-c2ccnc(N[C@@H]3CCCNC3)n2)c1`, the results for the IC50 (in test [1]; in the test on HT-1080; in test [3]) were 51 nM, 570 nM and 14 nM, respectively.
For `c1cnc(Oc2ccc(Nc3nc4ccccc4[nH]3)c3ccccc23)c(-c2ccnc(N[C@H]3CCCNC3)n2)c1`, the results for the IC50 (in test [1]; in the test on HT-1080; in test [3]) were 9.7 nM, 31 nM and 31 nM, respectively.
On to `N[C@H]1CC[C@H](Nc2nccc(-c3cccnc3Oc3ccc(Nc4nc5ccccc5[nH]4)c4ccccc34)n2)CC1`, for which the figures for the IC50 (in test [1]; in the test on HT-1080; in test [3]) were 11 nM, 33 nM and 1.9 nM, respectively.
The corresponding values for `N[C@H]1CC[C@@H](Nc2nccc(-c3cccnc3Oc3ccc(Nc4nc5ccccc5[nH]4)c4ccccc34)n2)CC1` are 43 nM, 340 nM and 7.5 nM.
On the same counts, the results for `Cc1cc(Nc2nc3ccccc3[nH]2)c2ccccc2c1Oc1ncccc1-c1ccnc(N[C@H]2CC[C@H](N)CC2)n1` are 6.4 nM, 33 nM and 1.9 nM.
The corresponding values for `Cc1cc(Nc2nc3ccccc3[nH]2)c2ccccc2c1Oc1ncccc1-c1ccnc(N[C@H]2CCCNC2)n1` are 5.1 nM, 13 nM and 20 nM.
Turning to `Cc1cc(Nc2nc3ccccc3o2)c2ccccc2c1Oc1ncccc1-c1ccnc(N[C@H]2CC[C@H](N)CC2)n1`, the results for the IC50 (in test [1]; with HT-1080; in test [3]) were 14 nM, 51 nM and 7 nM, respectively.
On to `Cc1cc(NS(=O)(=O)c2ccccc2)c2ccccc2c1Oc1ncccc1-c1ccnc(N[C@H]2CC[C@H](N)CC2)n1`, for which the IC50 stood at 45 nM in test [1], 590 nM in the test on HT-1080 and 2200 nM in test [3].
As to `COc1ccccc1S(=O)(=O)Nc1cc(C)c(Oc2ncccc2-c2ccnc(N[C@H]3CC[C@H](N)CC3)n2)c2ccccc12`, the results for the IC50 (in test [1]; in the test with HT-1080; in test [3]) were 54 nM, 440 nM and 1200 nM, respectively.
The corresponding values for `Cc1cc(NS(=O)(=O)c2ccccc2C#N)c2ccccc2c1Oc1ncccc1-c1ccnc(N[C@H]2CC[C@H](N)CC2)n1` are 12 nM, 62 nM and 400 nM.
The corresponding values for `Cc1cc(NS(=O)(=O)c2ccccc2Cl)c2ccccc2c1Oc1ncccc1-c1ccnc(N[C@H]2CC[C@H](N)CC2)n1` are 14 nM, 42 nM and 1600 nM.
For the compound `Cc1ccc2c(NS(=O)(=O)c3ccccc3Cl)cccc2c1Oc1ncccc1-c1ccnc(N[C@H]2CC[C@H](N)CC2)n1`, the IC50 stood at 22 nM in test [1], 120 nM in the test on HT-1080 and 540 nM in test [3].
`Cc1ccc2c(NS(=O)(=O)c3ccccc3Cl)cccc2c1Oc1ncccc1-c1ccnc(N[C@H]2CCCNC2)n1`: the results for the IC50 (in test [1]; in the test with HT-1080; in test [3]) were 13 nM, 99 nM and 2500 nM, respectively.
Consider `N[C@H]1CC[C@H](Nc2nccc(-c3cccnc3Oc3ccc(NS(=O)(=O)c4ccccc4Cl)c4ccccc34)n2)CC1`, for which the IC50 came to 31 nM in test [1], 580 nM in the test on HT-1080 and 400 nM in test [3].
